Results on one compound are retold here after ChEMBL document CHEMBL1629700, “Assessment of oritavancin serum protein binding across species” (Antimicrob Agents Chemother, 2010).

Data set [1] relates to Staphylococcus aureus. Kind of data set: Antibacterial activity against Staphylococcus aureus ATCC 29213 grown in CAMHB medium by broth microdilution method in presence of 50 ug/ml CaCl2 and 95% human serum. Type of data set: functional. Put shortly: (§1)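 Broth microdilution MIC run in a matrix of 95% pooled serum, or 95% ultrafiltrate of that serum (50 kDa cutoff, albumin excluded), plus 5% CAMHB. Arithmetic dilutions ran from 20 to 0.3 μg/ml in CAMHB with 50 μg/ml CaCl2. Means came from 8 replicates (mouse 4 to 8). Beagle dog serum was used for dog.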

Data set [2] has as its system Staphylococcus aureus. Kind of data set: Ratio of MIC for Staphylococcus aureus ATCC 29213 grown in CAMHB medium in presence of 95% mouse serum to MIC for Staphylococcus aureus ATCC 29213 in presence of 95% mouse serum ultrafiltrate. Type of data set: functional. Put shortly:
(§2)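 The fold increase is the mean arithmetic broth microdilution MIC in 95% serum (plus 5% CAMHB) divided by the mean MIC in 95% serum ultrafiltrate (plus 5% CAMHB). The ultrafiltrate was prepared with a 50 kDa cutoff that excludes albumin. Replicates were 8 per condition, or 4 to 8 for mouse. The same data give % bound = (1 − MIC ultrafiltrate/MIC serum) × 100.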

Data set [3] relates to Staphylococcus aureus. As to the kind of experiment: Ratio of MIC for Staphylococcus aureus ATCC 29213 grown in CAMHB medium in presence of 95% rat serum to MIC for Staphylococcus aureus ATCC 29213 in presence of 95% rat serum ultrafiltrate. Type of data set: functional. Put shortly: as §2
In data set [4] the test system is Staphylococcus aureus. As to the kind of experiment: Ratio of MIC for Staphylococcus aureus ATCC 29213 grown in CAMHB medium in presence of 95% dog serum to MIC for Staphylococcus aureus ATCC 29213 in presence of 95% dog serum ultrafiltrate. The class given is functional. The procedure, abridged: as §2
Data set [5] can be described thus: Protein binding in mouse serum by broth microdilution method. Type of data set: ADME, cell-free. As to conditions: read-out: PB (converted). Put shortly:
(§3)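 Pooled serum (dog: beagle) and its ultrafiltrate (50 kDa cutoff, excludes albumin) were used. Broth microdilution MICs against S. aureus ATCC 29213 were read with arithmetic drug dilutions, made in CAMHB with 0.002% polysorbate-80, in 95% serum or 95% ultrafiltrate plus 5% CAMHB. % bound = (1 − mean MIC ultrafiltrate/mean MIC serum) × 100. Human, rat and dog used 8 replicates; mouse used 4–8.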
For orientation: In broth dilution the organism is exposed to a series of concentrations in liquid medium.

Data set [6] is described as follows: Protein binding in human serum by broth microdilution method. The class given is ADME, cell-free. As to conditions: read-out: PB (converted). The procedure, abridged: as §3
Data set [7] is described as follows: Protein binding in rat serum by broth microdilution method. Type of data set: ADME, cell-free. As to conditions: read-out: PB (converted). The procedure, abridged:
as §3

A short description of data set [8]: Protein binding in dog serum by broth microdilution method. Type of data set: ADME, cell-free, Canis lupus familiaris. As to conditions: read-out: PB (converted). Put shortly:
as §3

Data set [9] concerns Staphylococcus aureus. Kind of data set: Antibacterial activity against Staphylococcus aureus ATCC 29213 grown in CAMHB medium by broth microdilution method in presence of 50 ug/ml CaCl2 and 95% rat serum ultrafiltrate. The class given is functional. The procedure, abridged:
as §1

For data set [10], the system named is Staphylococcus aureus. As to the kind of experiment: Antibacterial activity against Staphylococcus aureus ATCC 29213 grown in CAMHB medium by broth microdilution method in presence of 50 ug/ml CaCl2 and 95% rat serum. Type of data set: functional. Put shortly:
as §1

The test system of data set [11] is Staphylococcus aureus. As to the kind of experiment: Antibacterial activity against Staphylococcus aureus ATCC 29213 grown in CAMHB medium by broth microdilution method in presence of 50 ug/ml CaCl2 and 95% dog serum ultrafiltrate. The class given is functional. Put shortly: as §1
The test system of data set [12] is Staphylococcus aureus. As to the kind of experiment: Antibacterial activity against Staphylococcus aureus ATCC 29213 grown in CAMHB medium by broth microdilution method in presence of 50 ug/ml CaCl2 and 95% dog serum. Type of data set: functional. The procedure, abridged: as §1
Data set [13] deals with Staphylococcus aureus. As to the kind of experiment: Ratio of MIC for Staphylococcus aureus ATCC 29213 grown in CAMHB medium in presence of 95% human serum to MIC for Staphylococcus aureus ATCC 29213 in presence of 95% human serum ultrafiltrate. The class given is functional. The procedure, abridged:
as §2

The test system of data set [14] is Staphylococcus aureus. Kind of data set: Antibacterial activity against Staphylococcus aureus ATCC 29213 grown in CAMHB medium by broth microdilution method in presence of 50 ug/ml CaCl2 and 95% mouse serum ultrafiltrate. Type of data set: functional. The procedure, abridged:
as §1

Data set [15] has as its system Staphylococcus aureus. Kind of data set: Antibacterial activity against Staphylococcus aureus ATCC 29213 grown in CAMHB medium by broth microdilution method in presence of 50 ug/ml CaCl2 and 95% mouse serum. The class given is functional. The procedure, abridged: as §1
In data set [16] the test system is Staphylococcus aureus. Kind of data set: Antibacterial activity against Staphylococcus aureus ATCC 29213 grown in CAMHB medium by broth microdilution method in presence of 50 ug/ml CaCl2. The class given is functional. The procedure, abridged: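 Broth microdilution per CLSI M7-A8 in cation-adjusted Mueller-Hinton broth with 50 μg/ml CaCl2. Arithmetic dilution steps of 5 μg/ml from 20 to 10 μg/ml, 1 μg/ml from 10 to 2, 0.5 μg/ml from 2 to 1, and 0.1 μg/ml from 1 to 0.3 μg/ml. Mean of 8 replicates.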

Data set [17] relates to Staphylococcus aureus. As to the kind of experiment: Antibacterial activity against Staphylococcus aureus ATCC 29213 grown in CAMHB medium by broth microdilution method in presence of 50 ug/ml CaCl2 and 95% human serum ultrafiltrate. Type of data set: functional. Put shortly:
as §1

As usually defined, the MIC is the smallest concentration in the dilution series that meets the test's criterion for growth inhibition. As to `CCCCCCCCCC(=O)N[C@@H](Cc1c[nH]c2ccccc12)C(=O)N[C@H](CC(N)=O)C(=O)N[C@@H](CC(=O)O)C(=O)N[C@@H]1C(=O)NCC(=O)N[C@@H](CCCN)C(=O)N[C@@H](CC(=O)O)C(=O)N[C@H](C)C(=O)N[C@@H](CC(=O)O)C(=O)NCC(=O)N[C@H](CO)C(=O)N[C@@H]([C@H](C)CC(=O)O)C(=O)N[C@@H](CC(=O)c2ccccc2N)C(=O)O[C@@H]1C`, the minimum inhibitory concentration (MIC) in the data set with Staphylococcus aureus [1] was found to be 3 µg/mL; in the data set with Staphylococcus aureus [9], 0.538 µg/mL; with Staphylococcus aureus [10], 1.56 µg/mL; with Staphylococcus aureus [11] it was 0.638 µg/mL; in the data set with Staphylococcus aureus [12] it was 2.5 µg/mL; in the data set on Staphylococcus aureus [14], 3 µg/mL. Moreover, the minimum inhibitory concentration (MIC) in the data set on Staphylococcus aureus [15] came out at 12.5 µg/mL; with Staphylococcus aureus [16], 0.975 µg/mL; in the data set on Staphylococcus aureus [17], 0.513 µg/mL. For the same compound, the Ratio turned out to be 4.2 with Staphylococcus aureus [2], 2.9 in the data set on Staphylococcus aureus [3], 3.9 in the data set on Staphylococcus aureus [4] and 5.8 in the data set with Staphylococcus aureus [13]. Also, the fraction unbound was 0.24 in data set [5], 0.171 in [6], 0.344 in [7] and 0.255 in data set [8].
